One assay concerns J774. The experiment in a line: Cytotoxicity against mouse J774 cells. The class given is cell-based.
In assay [1] the test system is Plasmodium falciparum. The experiment in a line: Resistance index, ratio of EC50 for Plasmodium falciparum TM90-C2B to EC50 for Plasmodium falciparum W2. The class given is functional.
For assay [2], the system named is Plasmodium falciparum. Nature of the assay: Antimalarial activity against Plasmodium falciparum W2. In kind it is functional, organism-based.
For assay [3], the system named is Plasmodium falciparum. The experiment in a line: Antimalarial activity against Plasmodium falciparum TM90-C2B. The class given is functional, organism-based.
Another assay has as its system Plasmodium berghei. Nature of the assay: Antimalarial activity against Plasmodium berghei. The class given is functional, organism-based. Summed up: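 In vitro liver-stage (exoerythrocytic) assay against P. berghei; the value is the EC50 (nM).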
Assay [4] in a line: Liver blood index, ratio of EC50 for Plasmodium falciparum W2 to EC50 for Plasmodium berghei. The class given is functional. Summed up: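 Liver-stage EC50 measured in vitro against P. berghei. Liver blood index is the blood-stage EC50 divided by the P. berghei EC50, using either W2 or TM90-C2B as the blood-stage strain.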

The term EC50 denotes the concentration giving half of the maximal effect. Lower therefore signals a more potent agent. `CCOc1ccc2[nH]cc(C(=O)OC)c(=O)c2c1`: the figures for the 50% effective concentration (EC50) in the assay on J774, in the assay with Plasmodium falciparum [2] and in the assay with Plasmodium falciparum [3] were over 20 µM, 292 nM and over 10.1 µM, respectively. In addition, the “Ratio EC50” value in the assay on Plasmodium falciparum [1] is reported as over 34.6.

`COC(=O)c1c[nH]c2cc(F)ccc2c1=O`: the EC50 in the assay on J774 was over 20 µM; in the assay with Plasmodium berghei, over 100 nM; in the assay on Plasmodium falciparum [2] it was 26.2 nM; in the assay with Plasmodium falciparum [3], 0.395 µM. Moreover, the “Ratio EC50” value in the assay with Plasmodium falciparum [1] stood at 15.1.

Consider `CCCCc1cc2c(=O)c(C(=O)NC(C)C)c[nH]c2cc1OCCOc1ccccc1`, for which the concentration giving a half-maximal response (EC50) was over 20 µM in the assay on J774, 3340 nM in the assay with Plasmodium falciparum [2] and 5.14 µM in the assay on Plasmodium falciparum [3]. In the assay on Plasmodium falciparum [1], the “Ratio EC50” value is 1.54.

For `COC(=O)c1c[nH]c2cc(Cl)ccc2c1=O`, the figures for the concentration for a half-maximal effect (EC50) with J774, in the assay on Plasmodium falciparum [2] and with Plasmodium falciparum [3] were over 20 µM, 2360 nM and 5.8 µM, respectively. Also, the “Ratio EC50” value in the assay with Plasmodium falciparum [1] was determined as 2.46.

Take `COC(=O)c1c[nH]c2cc(OCc3ccccc3)ccc2c1=O`: the EC50 worked out at 18.9 µM with J774, 1830 nM in the assay on Plasmodium falciparum [2] and 8.08 µM in the assay on Plasmodium falciparum [3]. Also, the “Ratio EC50” value with Plasmodium falciparum [1] is 4.42.

As to `CCCCc1cc2c(=O)c(C(=O)NCC)c[nH]c2cc1OCCOc1ccccc1`, the EC50 in the assay on J774 was over 20 µM; in the assay on Plasmodium falciparum [2], 206 nM; in the assay with Plasmodium falciparum [3], over 6.12 µM. For the same molecule, the “Ratio EC50” value in the assay on Plasmodium falciparum [1] is listed as over 29.7.

For the molecule `CCc1ccc2[nH]cc(C(=O)OC)c(=O)c2c1`, the EC50 in the assay with J774 is over 20 µM; in the assay on Plasmodium falciparum [2], 145 nM; in the assay with Plasmodium falciparum [3], over 10.8 µM. For the same molecule, the “Ratio EC50” value with Plasmodium falciparum [1] is reported as over 74.5.

Take `COC(=O)c1c[nH]c2ccc(Oc3ccc(F)cc3)cc2c1=O`: the half-maximal effective concentration (EC50) in the assay with J774 was over 20 µM; in the assay with Plasmodium falciparum [2] it was 117 nM; in the assay with Plasmodium falciparum [3] it was 5.71 µM. Also, the “Ratio EC50” value with Plasmodium falciparum [1] is 48.8.

Consider `COC(=O)c1c[nH]c2cc(-c3ccccc3)ccc2c1=O`, for which the concentration giving a half-maximal response (EC50) was over 20 µM in the assay on J774, 2560 nM with Plasmodium falciparum [2] and 11.3 µM in the assay with Plasmodium falciparum [3]. The “Ratio EC50” value in the assay with Plasmodium falciparum [1] is 4.41.

Turning to `O=c1cc[nH]c2cc(OCCOc3ccccc3)ccc12`, the concentration giving a half-maximal response (EC50) in the assay with J774 was over 20 µM; in the assay on Plasmodium berghei, over 354 nM; in the assay with Plasmodium falciparum [2], 5960 nM; in the assay on Plasmodium falciparum [3], 7.68 µM. Besides, the “Ratio EC50” value with Plasmodium falciparum [1] is 1.29.

For the molecule `CCCCc1ccc2[nH]ccc(=O)c2c1`, the concentration for a half-maximal effect (EC50) with J774 was over 20 µM; in the assay with Plasmodium berghei it was 395 nM; in the assay with Plasmodium falciparum [2] it was 352 nM; in the assay with Plasmodium falciparum [3], over 12.4 µM. In addition, the “Ratio EC50” value in the assay on Plasmodium falciparum [1] is over 35.2; in assay [4], 0.89.

For the molecule `CCCCCc1cc2c(=O)c(C(=O)OC)c[nH]c2cc1OCCOc1ccccc1`, the EC50 with J774 was over 20 µM; in the assay on Plasmodium berghei, under 0.56 nM; with Plasmodium falciparum [2] it was 0.183 nM; in the assay on Plasmodium falciparum [3], 0.0687 µM. In the assay on Plasmodium falciparum [1], the “Ratio EC50” value is recorded as 375.

For `COC(=O)c1c[nH]c2ccc(Oc3ccccc3)cc2c1=O`, the concentration for a half-maximal effect (EC50) in the assay on J774 was over 20 µM; in the assay with Plasmodium falciparum [2], 381 nM; in the assay with Plasmodium falciparum [3], 7.06 µM. The “Ratio EC50” value with Plasmodium falciparum [1] was found to be 18.5.

Turning to `CCCc1cc2c(=O)c(C(=O)OC)c[nH]c2cc1OCCOc1ccccc1`, the half-maximal effective concentration (EC50) in the assay with J774 is over 20 µM; with Plasmodium berghei, under 0.06 nM; with Plasmodium falciparum [2], 0.157 nM; in the assay on Plasmodium falciparum [3], 0.0424 µM. In addition, the “Ratio EC50” value with Plasmodium falciparum [1] was 270.

For `CCCCc1cc2c(=O)c(C(C)=O)c[nH]c2cc1OCCOc1ccccc1`, the “Ratio EC50” value with Plasmodium falciparum [1] is 39.1. In addition, the concentration giving a half-maximal response (EC50) with Plasmodium falciparum [2] turned out to be 9.67 nM; with Plasmodium falciparum [3], 0.378 µM.

Regarding `COC(=O)c1c[nH]c2ccc(-c3ccccc3)cc2c1=O`, the EC50 was over 20 µM in the assay on J774, over 179 nM in the assay on Plasmodium berghei, 2090 nM in the assay with Plasmodium falciparum [2] and 7.18 µM in the assay on Plasmodium falciparum [3]. Besides, the “Ratio EC50” value in the assay on Plasmodium falciparum [1] is reported as 3.44.

As to `COC(=O)c1c[nH]c2ccc(C(C)C)cc2c1=O`, the half-maximal effective concentration (EC50) in the assay with J774 is over 20 µM; in the assay with Plasmodium falciparum [2] it was 354 nM; in the assay on Plasmodium falciparum [3], over 10.2 µM. Moreover, the “Ratio EC50” value in the assay with Plasmodium falciparum [1] is listed as over 28.8.

These data come from ChEMBL document CHEMBL4425110, “ICI 56,780 Optimization: Structure-Activity Relationship Studies of 7-(2-Phenoxyethoxy)-4(1H)-quinolones with Antimalarial Activity” (J Med Chem, 2016).
